15 compounds from ChEMBL document CHEMBL4392846, “Identification and design of novel small molecule inhibitors against MERS-CoV papain-like protease via high-throughput screening and molecular modeling” (Bioorg Med Chem, 2019) can be followed below.

Active and inactive are the calls of the source. No cut-off for these calls is given here.

The target in assay [1] is T1, Replicase polyprotein 1ab (Middle East respiratory syndrome-related coronavirus (isolate UnitedKingdom/H123990006/2012) (Betacoronavirus England 1) (Humancoronavirus EMC), UniProt K9N7C7). Kind of assay: Binding affinity to MERS-CoV papain-like protease by SPR analysis. An outline of the steps: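 SPR on Biacore T200. Enzyme at 50 µg/mL in 10 mM sodium acetate pH 5.5 amine-coupled to CM5 chip (~10,000 RU); blank flow cells as reference. Compounds 0-50 µM (2-fold series) in PBSP + 0.5 mM TCEP, 2% DMSO, 30 µL/min, 25°C; double-referenced. KD from steady-state responses fit to rectangular hyperbola; rate constants from global 1:1 Langmuir fit.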
T1 sequence (K9N7C7 854-2740 limits assumed): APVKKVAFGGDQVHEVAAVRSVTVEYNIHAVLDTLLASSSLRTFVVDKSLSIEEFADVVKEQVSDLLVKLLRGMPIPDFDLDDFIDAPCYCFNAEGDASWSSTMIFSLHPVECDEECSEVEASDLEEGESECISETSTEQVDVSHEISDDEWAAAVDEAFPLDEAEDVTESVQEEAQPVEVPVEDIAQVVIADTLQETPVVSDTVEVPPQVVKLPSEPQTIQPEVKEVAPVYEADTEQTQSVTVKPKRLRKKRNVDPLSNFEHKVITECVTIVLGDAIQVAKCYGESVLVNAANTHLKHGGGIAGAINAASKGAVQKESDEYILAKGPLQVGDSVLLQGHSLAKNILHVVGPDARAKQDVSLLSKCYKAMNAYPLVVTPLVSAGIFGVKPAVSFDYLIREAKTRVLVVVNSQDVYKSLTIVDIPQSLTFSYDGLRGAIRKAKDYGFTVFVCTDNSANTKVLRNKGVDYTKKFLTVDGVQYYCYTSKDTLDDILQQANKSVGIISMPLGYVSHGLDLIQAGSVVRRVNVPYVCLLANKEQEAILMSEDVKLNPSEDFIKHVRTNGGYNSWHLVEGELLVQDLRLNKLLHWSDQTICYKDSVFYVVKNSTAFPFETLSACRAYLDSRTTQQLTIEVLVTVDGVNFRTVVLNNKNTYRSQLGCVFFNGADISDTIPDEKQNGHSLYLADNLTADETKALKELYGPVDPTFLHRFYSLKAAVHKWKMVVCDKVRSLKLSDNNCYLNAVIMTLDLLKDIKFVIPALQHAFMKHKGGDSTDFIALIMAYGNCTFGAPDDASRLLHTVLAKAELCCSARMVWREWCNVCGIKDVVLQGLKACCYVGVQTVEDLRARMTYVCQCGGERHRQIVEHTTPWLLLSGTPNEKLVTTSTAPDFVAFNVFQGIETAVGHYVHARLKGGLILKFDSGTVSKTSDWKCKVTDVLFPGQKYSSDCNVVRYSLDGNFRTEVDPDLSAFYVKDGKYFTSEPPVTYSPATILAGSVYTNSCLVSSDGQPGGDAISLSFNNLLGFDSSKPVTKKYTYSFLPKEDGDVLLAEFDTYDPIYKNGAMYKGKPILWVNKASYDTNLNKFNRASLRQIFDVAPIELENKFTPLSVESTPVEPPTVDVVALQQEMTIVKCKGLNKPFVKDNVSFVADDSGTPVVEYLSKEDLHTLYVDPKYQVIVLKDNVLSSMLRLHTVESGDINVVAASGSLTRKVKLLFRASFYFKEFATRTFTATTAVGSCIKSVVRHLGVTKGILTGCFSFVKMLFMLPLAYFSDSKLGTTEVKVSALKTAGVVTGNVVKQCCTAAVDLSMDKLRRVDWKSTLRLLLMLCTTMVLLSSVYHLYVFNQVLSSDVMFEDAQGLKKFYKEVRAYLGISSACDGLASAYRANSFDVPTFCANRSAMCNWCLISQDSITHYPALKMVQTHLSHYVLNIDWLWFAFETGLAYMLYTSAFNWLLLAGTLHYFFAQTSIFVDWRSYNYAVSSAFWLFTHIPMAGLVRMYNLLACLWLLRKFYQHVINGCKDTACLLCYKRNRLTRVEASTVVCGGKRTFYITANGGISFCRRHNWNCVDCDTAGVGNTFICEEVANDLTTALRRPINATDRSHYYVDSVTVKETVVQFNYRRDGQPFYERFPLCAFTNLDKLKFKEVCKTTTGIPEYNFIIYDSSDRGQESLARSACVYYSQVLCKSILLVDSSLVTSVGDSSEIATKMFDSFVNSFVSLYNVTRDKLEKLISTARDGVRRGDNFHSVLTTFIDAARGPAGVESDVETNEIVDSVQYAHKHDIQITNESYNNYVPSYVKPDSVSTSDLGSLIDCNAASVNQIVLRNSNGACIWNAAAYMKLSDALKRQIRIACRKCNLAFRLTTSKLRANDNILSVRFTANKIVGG

For assay [2], the target named is T1, Replicase polyprotein 1ab. Kind of assay: (§1) Inhibition of MERS-CoV papain-like protease using Z-Arg-Leu-Arg-Gly-Gly-AMC as substrate preincubated for 5 mins followed by substrate addition and measured for 10 mins by fluorescence assay.
Assay [3] deals with T1, Replicase polyprotein 1ab. Kind of assay: Competitive-inhibition of MERS-CoV papain-like protease using varying levels of Z-Arg-Leu-Arg-Gly-Gly-AMC as substrate by Dixon-plot analysis.
Assay [4] deals with Replicase polyprotein 1ab (Middle East respiratory syndrome-related coronavirus (isolate UnitedKingdom/H123990006/2012) (Betacoronavirus England 1) (Humancoronavirus EMC)) (UniProt K9N7C7). Kind of assay: Binding affinity to 15N-labelled His-tagged Apo-MRES-CoV papain-like protease by TROSY [1H-15N] spectroscopy.
The target is the same in assay [5]. The assay is described as §1. Also noted: concentration or dose not given beside the values.
Target sequence in this assay (K9N7C7 854-2740 limits assumed): as above
For assay [6] the target is unchanged. Briefly: Reversible inhibition of MERS-CoV papain-like protease assessed as recovery of enzyme activity at 125 times IC50 using Z-Arg-Leu-Arg-Gly-Gly-AMC as substrate incubated for 1 hr followed by 2-fold dilution and measured by fluorescence assay. The essentials: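 Dilution method: 4 µM enzyme incubated with compound for 1 h at room temperature in HEPES pH 7.5 assay buffer (2 mM DTT, 0.1 mg/ml BSA, 0.01% Triton X-100). DMSO-only enzyme served as control. Both samples diluted 2-fold, then seven further 2-fold dilutions. Activity read at each step with the continuous Z-RLRGG-AMC fluorescence assay.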

Assay [7] has the same target. Briefly: Inhibition of MERS-CoV papain-like protease at 50 uM using Z-Arg-Leu-Arg-Gly-Gly-AMC as substrate preincubated for 5 mins followed by substrate addition and measured for 10 mins by fluorescence assay relative to control. An outline of the steps: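 Confirmation retest run by hand in triplicate at room temperature. Buffer: 50 mM HEPES pH 7.5, 0.01% Triton X-100, 0.1 mg/mL BSA, 2 mM DTT. Enzyme and compound preincubated 5 min, then Z-RLRGG-AMC added to 50 µM final. AMC fluorescence (ex 360/em 450 nm) followed continuously; percent inhibition calculated against DMSO control.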

The target is the same in assay [8]. Briefly: Binding affinity to MERS-CoV papain-like protease in presence of Z-Arg-Leu-Arg-Gly-Gly-AMC by SPR analysis. An outline of the steps: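 MERS-CoV PLpro was amine-coupled to a CM5 chip (~10,000 RU), with unmodified reference cells. Compounds (0-50 µM, 2-fold series) were injected with 500 µM Z-RLRGG-AMC substrate present, in PBSP + 0.5 mM TCEP + 2% DMSO at 30 µL/min and 25°C. Data were double-referenced, and KD came from a steady-state hyperbolic fit.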

The compound `Cc1ccc(C)c(CSc2nc(C3CCCCC3)c(C#N)c(=O)[nH]2)c1` showed a Kd in assay [1] of 7.6 to 112 µM.

For `O=[N+]([O-])c1ccc(Cl)c2nonc12`, the IC50 in assay [2] came to 141 µM. For `Cc1cc(C)n(S(=O)(=O)c2ccc(N)cc2)c(=O)n1`, the Ki in assay [3] was determined as 36.6 µM. Besides, the result in assay [4] was Active. Further, the inhibition in assay [5] is 73%; in assay [7] it was above 50%. In assay [2], this compound had an IC50 of 20 µM. The inhibition result in assay [6] was “Active”. Moreover, the Kd in assay [1] fell in the range of 7.6 to 9.3 µM. `CC(=O)Nc1ccc(S(=O)(=O)n2c(C)cc(C)nc2=O)cc1` had an inhibition in assay [5] of 2%. `O=Cc1ccc(O)c(O)c1` [PROTOCATECHUALDEHYDE] came in with an IC50 in assay [2] of 239 µM. In assay [2], `Nc1ccc([N+](=O)[O-])cn1` displayed an IC50 of 137 µM. On to `O=C(NC1=CC=CC2C(=O)C=C(c3nn[nH]n3)OC12)c1ccc(OCCCCc2ccccc2)cc1` (configuration not stated), for which the result in assay [8] was inactive. Also, the inhibition in assay [7] is above 50%. With `O=C(O)c1cc(/C=C/c2ccc(N3CCOCC3)cc2)nc2ccccc12`, the Kd in assay [1] fell in the range of 7.6 to 112 µM.

For `Cn1c(=O)c2c(nc(NN=C3C(=O)NC(=O)NC3=O)n2C)n(C)c1=O`, the Kd in assay [1] lay in the range of 7.6 to 112 µM. In assay [5], `Nc1ccc(S(=O)(=O)N2CC(=O)NC(=O)C2)cc1` came in with an inhibition of 16%. The compound `Cc1ccc(S(=O)(=O)n2c(C)cc(C)nc2=O)cc1` had an inhibition in assay [5] of 11%. `CC1CCCC(C)N1S(=O)(=O)c1ccc(N)cc1` (configuration not stated): the inhibition in assay [5] was determined as 7%. In assay [1], `COCC(=O)/C=C1\Sc2ccccc2N1C` displayed a Kd of 7.6 to 112 µM.

In assay [1], `O=C(O)c1cc(/N=N/c2ccc(S(=O)(=O)Nc3ccccn3)cc2)ccc1O` [SULFASALAZINE] came in with a Kd of 7.6 to 112 µM. In assay [2], `O=[N+]([O-])c1ccc(O)c(O)c1` [4-Nitrocatechol] showed an IC50 of 145 µM.
